Experimental data reported in PMC10407628 (Computational and Structural Biotechnology Journal, 2023).
Ends that are not written are not given here. Peptide text beside a SMILES is read from it. * marks the point of attachment. FITC = O=C1OC2(c3ccc(O)cc3Oc3cc(O)ccc32)c2ccc(NC(=S)*)cc21

Tests used:
Mcl-1 (Mcl-1ΔN170ΔC23) = Mcl-1 (Mcl-1ΔN170ΔC23) (Homo sapiens, UniProt Q07820); test: Fluorescence polarization assay; format: binding
How it was run: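 Human Mcl-1ΔN170ΔC23 was expressed His-SUMO-tagged in E. coli Rosetta BL21(DE3), Ni-purified, ULP1-cleaved, then SEC-purified. Protein was serially diluted in 20 mM Tris pH 8.0, 50 mM NaCl with FITC-labelled BH3 peptide (10 nM), shaken 1 min, and incubated 10 min at room temperature in the dark. Polarization (mP) was read in at least three replicates, and Kd was obtained by sigmoidal dose-response nonlinear regression.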

FITC-Bim BH3 = test: fluorescence polarisation
FITC-Bmf BH3 = test: fluorescence polarisation
Bcl-xLΔC25ΔLoop = Bcl-xLΔC25ΔLoop (human, UniProt Q07817-1 1-208, removes the unstructured loop between residues 46–82); test: crystal structure
R146A Bcl-2 = R146A Bcl-2 (human, UniProt P10415 1-207, R146A); test: fluorescence polarisation
R139A Bcl-xL = R139A Bcl-xL (human, UniProt Q07817-1 1-208, R139A); test: fluorescence polarisation
Bcl-2ΔC32 = Bcl-2ΔC32 (human, UniProt P10415 1-207); test: fluorescence polarisation
Bcl-xLΔC25 = Bcl-xLΔC25 (human, UniProt Q07817-1 1-208); test: fluorescence polarisation
Bcl-2ΔC32ΔLoop = target: T1, Bcl-2ΔC32ΔLoop (human, UniProt P10415;Q07817); test: crystal structure
T1 chain: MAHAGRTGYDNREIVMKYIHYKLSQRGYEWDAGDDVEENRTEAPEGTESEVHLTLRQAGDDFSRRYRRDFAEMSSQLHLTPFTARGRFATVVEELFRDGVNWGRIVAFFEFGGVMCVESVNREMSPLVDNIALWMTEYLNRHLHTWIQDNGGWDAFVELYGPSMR

Chain of Mcl-1 (Mcl-1ΔN170ΔC23) (Q07820 171-327 limits assumed, stated change not applied): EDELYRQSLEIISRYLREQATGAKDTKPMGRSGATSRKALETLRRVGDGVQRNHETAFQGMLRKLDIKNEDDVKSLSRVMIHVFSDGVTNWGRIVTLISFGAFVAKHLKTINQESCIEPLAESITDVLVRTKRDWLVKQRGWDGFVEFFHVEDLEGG
Chain of R146A Bcl-2 (P10415 1-207 R146A): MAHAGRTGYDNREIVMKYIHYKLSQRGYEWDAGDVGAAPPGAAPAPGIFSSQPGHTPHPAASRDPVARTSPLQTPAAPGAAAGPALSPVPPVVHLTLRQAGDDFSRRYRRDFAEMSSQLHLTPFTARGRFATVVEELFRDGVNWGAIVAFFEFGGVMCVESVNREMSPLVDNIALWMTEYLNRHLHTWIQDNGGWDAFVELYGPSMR

Work on CC[C@H](C)[C@H](NC(=O)[C@H](CS)NC(=O)[C@H](CCC(N)=O)NC(=O)[C@H](CC(C)C)NC(=O)[C@H](CCCCN)NC(=O)[C@H](CCCNC(=N)N)NC(=O)[C@H](C)NC(=O)[C@@H](NC(=O)[C@H](CCC(N)=O)NC(=O)[C@@H](NC(=O)[C@H](CCC(=O)O)NC(=O)[C@H](C)NC(=O)[C@H](CCC(N)=O)NC(=O)[C@H](Cc1c[nH]cn1)NC(=S)Nc1ccc2c(c1)C(=O)OC21c2ccc(O)cc2Oc2cc(O)ccc21)C(C)C)[C@@H](C)CC)C(=O)N[C@@H](C)C(=O)N[C@@H](CC(=O)O)C(=O)N[C@@H](CCC(N)=O)C(=O)N[C@@H](Cc1ccccc1)C(=O)N[C@@H](Cc1c[nH]cn1)C(=O)N[C@@H](CCCNC(=N)N)C(=O)N[C@@H](CC(C)C)C(=O)N[C@@H](Cc1c[nH]cn1)C(=O)N[C@H](C(=O)N[C@@H](CCC(N)=O)C(=O)N[C@@H](CCC(N)=O)C(=O)O)C(C)C [FITC-Bmf BH3] ({FITC}-HQAEVQIARKLQCIADQFHRLHVQQ-OH) yielded a Kd (Mcl-1 (Mcl-1ΔN170ΔC23)) of 185 nM.

For “Mcl-1ΔN170ΔC23 (from UniProt Q07820 171-327) (domain or fragment)”, the Kd (FITC-Bim BH3) was 5.8 nM and the Kd (FITC-Bmf BH3) was 185 nM.

Molecule “Mcl-1 with Ala-227 substituted by Asp (from UniProt Q07820 171-327) (domain or fragment)” has a Kd (FITC-Bmf BH3) of 49 nM.

HQAEVQIARKLQCIADQFHRLHVQQ [25-mer Bmf BH3 peptide]: binds (Bcl-xLΔC25ΔLoop).

Work on {FITC}-HQAEVQIARKLQCIADQFHRLHVQQ [FITC-Bmf BH3] yielded a Kd (R146A Bcl-2) of 623 nM, a Kd (R139A Bcl-xL) of 1240 nM and a Kd (Bcl-2ΔC32) of 5.2 ± 0.3 nM. For the same molecule, the Kd (Bcl-xLΔC25) was 5.1 ± 0.4 nM.

EVQIARKLQCIADQFHRLHVQ [21-mer Bmf BH3 peptide]: binds (Bcl-2ΔC32ΔLoop).
